“And” between values parts separate entries of the source, which are not always exact repeats. Equal entries are not always repeated. The source made the active and inactive calls. No cut-off for these calls is given here.
Key:
Rattus norvegicus [1] = species: Rattus norvegicus; test: 32-day X-ray(0= normal to 10= maximum joint destruction) was determined.; assay type: functional
Outline: (§1)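 Adjuvant-induced arthritic rats were dosed orally once daily from day 18 through day 50 after adjuvant injection, on a therapeutic regimen. The uninjected joint was X-rayed and scored blind at 32 days on an arbitrary scale from 0 (normal) to 10 (maximum joint destruction). Values are mean ± SD, compared with vehicle control by Dunnett's t test (p < 0.05).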

Rattus norvegicus [2] = test: Evaluated for the adjuvant-induced arthritis edema of uninjected paw on 11-day after 10 mg/kg dose of peroral administration of the compound; conditions: route oral
Rattus norvegicus [3] = test: Evaluated for the adjuvant-induced arthritis edema of uninjected paw on 32-day after 10 mg/kg dose of peroral administration of the compound; conditions: route oral
Rattus norvegicus [4] = species: Rattus norvegicus; test: Weight change of rat was determined; Not significant; assay type: functional, organism-based
Outline: (§2)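 In adjuvant arthritic rats dosed orally from day 18 through day 50 post adjuvant injection, weight change was compared with vehicle control by Dunnett's t test.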

Rattus norvegicus [5] = test: Evaluated for the carrageenan-induced pleural volume in rats at a dose of 100 mg/kg after peroral administration.; assay type: functional; conditions: route oral
Outline: (§3)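 Carrageenan-induced pleurisy in rats, Evans blue pleural effusion assay. Twenty oral doses, one per day, were given before carrageenan challenge. Pleural volume is mL ± SD, n = 6 per group, with % change from control and Dunnett's t test (p < 0.05).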

Rattus norvegicus [6] = test: Evaluated for the adjuvant-induced arthritis edema of uninjected paw on 11-day after 1 mg/kg dose of peroral administration of the compound; conditions: route oral
Rattus norvegicus [7] = test: Evaluated for the adjuvant-induced arthritis edema of uninjected paw on 32-day after 3.16 mg/kg dose of peroral administration of the compound; conditions: route oral
Mus musculus [8] = test: Evaluated for the Delayed type hypersensitivity (DTH) response to methylated BSA (mBSA) in sensitive mice at a dose of 31.6.00 mg/kg after peroral administration; assay type: functional
Outline: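 Delayed-type hypersensitivity in mice: sensitized to mBSA on day 0, dosed orally on days 4, 5, 6 and 7, then challenged with mBSA in the left hind paw on day 7. Paw weight was measured 24 h after challenge. n = 10 per group. Result is % change from sensitized positive control, by Dunnett's t test. Negative control received Freund's complete adjuvant without mBSA.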

Rattus norvegicus [9] = test: Evaluated for the adjuvant-induced arthritis edema of uninjected paw on 32-day after 1 mg/kg dose of peroral administration of the compound; conditions: route oral
Rattus norvegicus [10] = test: Evaluated for the adjuvant-induced arthritis edema of uninjected paw on 11-day after 3.16 mg/kg dose of peroral administration of the compound; conditions: route oral
Rattus norvegicus [11] = test: Evaluated for the […] on 32-day after 10 mg/kg dose of peroral administration of the compound; assay type: functional; conditions: route oral
Outline: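 Adjuvant-induced arthritic rat model with oral dosing from day 18 through day 50 post adjuvant. Edema was the volume change of the uninjected hind paw. The 11-day Δ is day 29 volume minus day 18 volume; the 32-day Δ is day 50 minus day 18. Values are mL ± SD against a vehicle control, by Dunnett's t test (p < 0.05).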

Rattus norvegicus [12] = test: Evaluated for the carrageenan-induced pleural volume in rats at a dose of 4 mg/kg after peroral administration.; assay type: functional; conditions: route oral; outline: as §3
Rattus norvegicus [13] = test: Evaluated for the adjuvant-induced arthritis edema of uninjected paw on 11-day after 31.6 mg/kg dose of peroral administration of the compound; conditions: route oral
Rattus norvegicus [14] = test: Evaluated for the adjuvant-induced arthritis edema of uninjected paw on 32-day after 31.6 mg/kg dose of peroral administration of the compound; conditions: route oral
Rattus norvegicus [15] = species: Rattus norvegicus; test: Weight change of rat was determined; + = significant increase in weight change from control; assay type: functional, organism-based; outline: as §2
Rattus norvegicus [16] = test: Evaluated for the carrageenan-induced pleural volume in rats at a dose of 3.16 mg/kg after peroral administration.; assay type: functional; conditions: route oral; outline: as §3
Mus musculus [17] = test: Evaluated for the delayed type hypersensitivity (DTH) response to methylated BSA (mBSA) in sensitive mice after peroral administration of 50 mg/kg; assay type: functional; conditions: route oral
Outline: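 Mice were sensitized to mBSA on day 0, dosed orally on days 4, 5, 6 and 7, and challenged with mBSA in the left hind paw on day 7. Paw weight was measured 24 h after challenge, with 10 mice per group. Negative controls received Freund's complete adjuvant without mBSA.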

Rattus norvegicus [18] = test: Evaluated for the adjuvant-induced arthritis edema of uninjected paw on 32-day after 100 mg/kg dose of peroral administration of the compound; conditions: route oral
Rattus norvegicus [19] = test: Evaluated for the adjuvant-induced arthritis edema of uninjected paw on 11-day after 100 mg/kg dose of peroral administration of the compound; conditions: route oral
Rattus norvegicus [20] = species: Rattus norvegicus; test: X-rays scored on an arbitrary (0=normal to 10=max. joint destruction) scale in a blinded manner was determined; 32-day X-ray; assay type: functional; outline: as §1

## CNS(=O)(=O)OC[C@@H](COc1ccccc1OC)OS(=O)(=O)NC
Rattus norvegicus [1]
  Score: <4.96 and 6.64
Rattus norvegicus [2]
  Edema: <-0.33 mL
Rattus norvegicus [3]
  Edema: <-0.46 mL
Rattus norvegicus [4]
  Weight change: inactive

## CNS(=O)(=O)OCC(COc1ccccc1OC)OS(=O)(=O)NC (stereo unspecified)
Rattus norvegicus [1]
  Score: <5.82 and <5.77 and <6.9 and 7.8
Rattus norvegicus [5]
  Pleural volume: 4.92 mL
Rattus norvegicus [6]
  Edema: 0.1 mL
Rattus norvegicus [2]
  Edema: <-0.39 mL
Rattus norvegicus [7]
  Edema: <-0.38 mL
Mus musculus [8]
  Paw weight: 179 mg
Rattus norvegicus [9]
  Edema: <-0.23 mL
Rattus norvegicus [10]
  Edema: <-0.14 mL
Rattus norvegicus [11]
  Edema: -0.41 mL and <-0.42 mL and <-0.61 mL
Rattus norvegicus [12]
  Pleural volume: 5.2 mL
Rattus norvegicus [4]
  Weight change: inactive

## CNS(=O)(=O)OC[C@H](COc1ccccc1OC)OS(=O)(=O)NC
Rattus norvegicus [1]
  Score: 7.86
Rattus norvegicus [13]
  Edema: 0.16 mL
Rattus norvegicus [14]
  Edema: -0.03 mL

## COc1ccc2c(c1)c(CC(=O)O)c(C)n2C(=O)c1ccc(Cl)cc1 [INDOMETHACIN]
Rattus norvegicus [1]
  Score: 3.54 and <4.07 and <3.8 and <4.04
Rattus norvegicus [15]
  Weight change: Active
Rattus norvegicus [16]
  Pleural volume: 3.5 mL

## O=P1(N(CCCl)CCCl)NCCCO1 (stereo unspecified) [CYCLOPHOSPHAMIDE ANHYDROUS]
Mus musculus [17]
  Paw weight: 153 mg

## COc1ccccc1OCC(O)CO (stereo unspecified) [GUAIFENESIN]
Rattus norvegicus [18]
  Edema: -0.4 mL
Rattus norvegicus [19]
  Edema: 0.07 mL
Rattus norvegicus [20]
  Score: 8.83
Rattus norvegicus [4]
  Weight change: inactive
